CHOP inhibitor = inhibitors of CHOP induction in ER stress response; inhibition, % at 10 µM; AID 2732; 220,000 tested, 3.8% active; CHO-K1 CHOP-promoter luciferase, tunicamycin-induced, 15-18 h;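 active means compounds that reduced the stress-induced luciferase reporter signal by more than about 70% of percent inhibition, limit read from the data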;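 further: 0% = tunicamycin plus vehicle and 100% = wells without tunicamycin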
UPR XBP1 act = activators of adaptive arm of unfolded protein response (XBP1); activation, % at 20 µM; CHO-XBP1 luciferase reporter, IRE1-XBP1 UPR activation, luminescence; percent of tunicamycin response, DMSO as zero; 330,000 tested, 0.33% active;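 active means versus positive control, 20 µM dose yields 30% or more activation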;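 further: 100% = tunicamycin at 10 µg/mL and 0% = DMSO only wells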
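Material: CHO-XBP1 cells stably carrying IRE1-XBP1-driven luciferase reporter / Amount: 1000 cells per well / Compound: 20 µM, 1% DMSO / Times: 6 h treatment, 37 °C / Detection: luciferase luminescence / Measure: % activation of reporter signal versus tunicamycin and DMSO controls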
CHOP UPR activ = apoptotic UPR (CHOP) activation | AID 449763 | 330,000 tested, 0.34% active | CHO-CHOP luciferase reporter, luminescence; percent of tunicamycin response over DMSO baseline | activation, % at 10 µM;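 active means at 10 µM dose, activation of 40% or more, normalized to positive control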;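 further: 100% = tunicamycin at 10 µg/mL and 0% = DMSO alone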
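Dosing – one dose, 10 µM in 0.5% DMSO · System – CHO-CHOP cells, stable luciferase reporter of PERK-eIF2a-CHOP signalling · Input – 500 cells/well · Control set – tunicamycin 10 µg/mL final as positive, DMSO-only wells as negative · Timing – 6 h compound treatment, 37 °C · Measure – % activation vs tunicamycin · Technique – luminescence read with Steady-Glo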
VLA-4 inh = inhibition in a human VLA-4 binding assay | inhibition, % (about 7 µM as worked out from the volumes in the protocol) | 330,000 tested, 0.2% active | P13612 | VLA-4 expressing cells, ligand binding flow cytometry; in the data active means inhibition above about 50%
Target sequence (P13612 whole entry, looked up): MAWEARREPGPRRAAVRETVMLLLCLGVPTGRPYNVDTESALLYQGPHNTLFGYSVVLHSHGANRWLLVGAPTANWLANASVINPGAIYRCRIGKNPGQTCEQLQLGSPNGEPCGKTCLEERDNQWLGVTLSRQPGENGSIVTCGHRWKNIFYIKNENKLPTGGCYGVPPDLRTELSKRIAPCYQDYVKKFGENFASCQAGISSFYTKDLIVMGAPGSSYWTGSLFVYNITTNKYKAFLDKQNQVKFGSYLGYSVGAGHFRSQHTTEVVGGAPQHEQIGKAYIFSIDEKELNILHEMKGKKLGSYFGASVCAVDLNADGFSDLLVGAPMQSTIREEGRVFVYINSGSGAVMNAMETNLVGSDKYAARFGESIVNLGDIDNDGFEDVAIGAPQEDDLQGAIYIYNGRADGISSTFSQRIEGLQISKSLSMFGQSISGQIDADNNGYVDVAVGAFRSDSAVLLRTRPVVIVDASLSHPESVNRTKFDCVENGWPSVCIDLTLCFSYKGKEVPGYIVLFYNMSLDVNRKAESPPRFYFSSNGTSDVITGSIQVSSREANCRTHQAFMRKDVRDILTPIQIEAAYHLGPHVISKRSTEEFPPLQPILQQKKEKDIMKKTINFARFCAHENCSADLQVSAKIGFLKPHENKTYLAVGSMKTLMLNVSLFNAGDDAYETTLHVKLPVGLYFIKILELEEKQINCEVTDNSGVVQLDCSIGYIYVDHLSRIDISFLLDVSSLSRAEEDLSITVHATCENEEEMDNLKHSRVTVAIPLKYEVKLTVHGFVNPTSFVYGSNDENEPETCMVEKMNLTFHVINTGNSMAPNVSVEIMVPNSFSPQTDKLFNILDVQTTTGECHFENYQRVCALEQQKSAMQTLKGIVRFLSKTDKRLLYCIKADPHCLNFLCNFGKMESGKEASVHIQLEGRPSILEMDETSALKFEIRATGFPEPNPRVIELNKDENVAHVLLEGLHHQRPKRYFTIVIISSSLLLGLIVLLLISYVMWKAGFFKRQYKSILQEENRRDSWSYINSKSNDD
Beta2AR agonist = agonists of human beta-2 adrenergic receptor inducing internalization; Am2.2-beta2AR cells, FAP receptor internalization, flow cytometry; response, % (test concentration not listed); P07550; 340,000 tested, 0.43% active;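 active means response above a set limit, near 3 SD of response in nonfluorescent compounds, cut at about 42% in these data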
UPR CHOP confirm = confirmation of apoptotic unfolded protein response (CHOP) activators | shares compounds with CHOP UPR activ | CHO-CHOP cells, CHOP-luciferase reporter luminescence; percent of tunicamycin response, DMSO as zero | activation, % at 10 µM | 1,000 tested, 64% active | AID 463112; in the data active means activation above about 33%;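 further: 0% = DMSO wells and 100% = tunicamycin 10 µg/mL wells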
XBP1 UPR conf = confirmation of adaptive unfolded protein response (XBP1) activators | shares compounds with UPR XBP1 act | activation, % at 20 µM | AID 485299 | 1,000 tested, 63% active | CHO-XBP1 IRE1-XBP1 luciferase reporter, luminescence;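 active means reporter signal at least 30% of the positive control's activation in two or more of four replicate wells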;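 further: plate controls were DMSO negative control for no effect and tunicamycin 10 µg/mL positive control for full effect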
Starred values were filed as active, the others as inactive; i = inactive; x = no result shown. This excerpt belongs to a sample that is enriched for hits.

SMILES | CHOP inhibitor | UPR XBP1 act | CHOP UPR activ | VLA-4 inh | Beta2AR agonist | UPR CHOP confirm | XBP1 UPR conf
O=C(NN1C(=O)/C(=C/c2ccc(O)c(O)c2)SC1=S)c1ccccc1 | x | 59* | 43* | i | -39 | 2 | 57*
O=C(Cc1cccc(C(F)(F)F)c1)NCc1cccc(Cl)c1 | 24 | 0 | 1 | 0 | -8 | x | x
CCCCCCCC(=O)Nc1ccc(C(=O)N/N=C/c2cccc([N+](=O)[O-])c2)cc1 | 66 | 237* | 193* | 6 | -5 | 183* | 145*
COc1ccccc1C(=O)CN1C(=O)NC2(CCc3ccccc32)C1=O (stereo not drawn) | x | -3 | 0 | -14 | -2 | x | x
COc1ccc(S(=O)(=O)N2CCC(C(=O)NCCC(=O)NC3CC3)CC2)cc1 | x | -7 | 1 | 8 | 5 | x | x
CCc1ccc(NC(=O)COc2ccc(/C=C(/C#N)c3nc4ccccc4[nH]3)cc2OC)cc1 | 87* | 192* | 172* | 10 | 0 | 1 | -2
CC(C)(C)OC(=O)N1CCC(NC(=O)c2nc[nH]c2C(=O)N2CCc3ccccc3C2)CC1 | x | -3 | 2 | 1 | 1 | x | x
Cc1cc(C)nc(SCc2ccc(C(=O)N/N=C/c3cccc(O)c3O)cc2)n1 | -5 | 53* | 140* | 26 | -3 | 77* | 52*
CCOC(=O)c1cnc(Nc2nc3ccccc3o2)nc1CSC(=S)N(CC)CC | -90 | 33* | 127* | 28 | -12 | 122* | 21
CC(C)(C)OC(=O)NCCc1nnc(SCC(=O)Nc2ccc(Br)cc2)o1 | 9 | -1 | 1 | 10 | 2 | x | x
CC(=O)c1cccc(N=Cc2c(O)c3ccccc3oc2=O)c1 | x | 147* | 159* | -3 | 9 | 35* | 93*
Cn1c(Cc2ccccc2)nnc1SCc1ccc(C(=O)O)cc1 | -20 | -4 | 0 | 19 | -1 | x | x
Cc1ccc(F)cc1NC(=O)CSCc1nc2sc(C)c(C)c2c(=O)[nH]1 | x | 1 | -1 | -1 | 25 | x | x
NS(=O)(=O)c1ccc(N/N=C/c2cn(-c3ccccc3)nc2-c2ccccc2)c([N+](=O)[O-])c1 | 10 | 78* | 104* | -14 | 81* | 0 | 75*
O=C(CCCn1cc([N+](=O)[O-])cn1)N1CCCCC1 | 2 | 3 | 1 | 13 | -4 | x | x
CCOc1ccccc1-n1c(SCC(=O)Nc2ccc(CC)cc2)nc2n[nH]c(C)c2c1=N | 96* | 246* | 181* | -13 | x | 107* | 233*
CCc1ccc(N2CC(C(=O)OCC(=O)c3c(N)n(CC(C)C)c(=O)n(C)c3=O)CC2=O)cc1 (stereo not drawn) | x | -2 | -3 | 0 | 3 | x | x
CCOc1ccccc1-c1nnc(SCC(=O)NC2(C#N)CCCC2)o1 | x | -2 | 1 | 7 | 2 | x | x
Cc1ccc(NC(=O)c2ccc(N/N=C/c3cccc(O)c3)c([N+](=O)[O-])c2)cc1 | 69 | 51* | 63* | 1 | 7 | 52* | 39*
CCN(CC)S(=O)(=O)c1ccc(-c2nnc(SCC(=O)N3CCc4ccccc43)o2)cc1 | x | 209* | 70* | -1 | -4 | 1 | 28
Cc1c(NC(=O)C(C)OC(=O)c2ccc([N+](=O)[O-])s2)c(=O)n(-c2ccccc2)n1C (stereo not drawn) | -29 | -2 | -1 | -3 | -29 | x | x
O=Cc1cnc(N2CCN(Cc3ccccc3)CC2)s1 | -4 | 2 | -1 | -1 | 2 | x | x
COc1ccc(Cn2c(SCc3ccc(C)cc3)nc3cc(OC)c(OC)cc3c2=N)cc1Cl | 72* | 32* | 88* | 27 | x | 39* | 7
c1ccc(N=Nc2ccc3cccccc2-3)cc1 | x | 83* | 67* | -2 | -4 | 21 | 60*
Cc1ccccc1NC(=O)c1ccc(N/N=C/c2ccccc2O)c([N+](=O)[O-])c1 | 19 | 45* | 48* | 18 | -5 | 71* | 71*
O=C(Nc1nc(-c2ccc(F)c(F)c2)cs1)Nc1ccc(F)cc1F | x | 74* | 47* | -8 | 0 | 53* | 123*

Assay outcomes deposited in PubChem by several laboratories.
